Activity calls are given as the source filed them. No cut-off for these calls is given here.
Tests used:
Nociceptin receptor [1] = target: Nociceptin receptor (Mus musculus, UniProt P35377); assay: Inhibition of [3H]NC-NH2 binding to mouse forebrain membranes; set-up: species or system Membrane
Mus musculus [2] = species on record: Mus musculus; assay: Maximum receptor binding assay determined by using mouse forebrain membrane and [3H]NC-NH2; format: functional
Method in brief: (§1)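 Forebrains from male Swiss mice are homogenised in 50 mM Tris-HCl, 2 mM EDTA, 100 μM PMSF, pH 7.4. Membranes are preincubated 30 min at 37 °C and stored at -80 °C. Displacement uses 0.5 nM [3H]NC-NH2, 200 μg protein, and graded ligand concentrations up to 10 μM, for 120 min at 25 °C.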

Mus musculus [3] = species on record: Mus musculus; assay: Antagonist activity of compound in the electrically stimulated mouse vas deferens; Inactive; format: functional
Method in brief: (§2)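 Peptides without agonist effect in the mouse vas deferens (Mg2+-free Krebs, 33 °C, 0.05 Hz, 1 ms pulses) are tested up to 10 μM. Each is added 15 min before a cumulative concentration-response curve to NC(1-13)-NH2. pKB is calculated with the Gaddum-Schild equation, taking slope as unity, from the concentration-ratio of equieffective agonist concentrations.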

Mus musculus [4] = species on record: Mus musculus; assay: Maximum receptor binding assay determined by using mouse forebrain membrane and [3H]NC-NH2; Inactive; format: functional; method in brief: as §1
Mus musculus [5] = species on record: Mus musculus; assay: Agonist activity of compound in the electrically stimulated mouse vas deferens; Inactive; format: functional
Method in brief: (§3)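 Vas deferens from male Swiss mice (25-30 g) is held in Mg2+-free Krebs at 33 °C, gassed with 95% O2/5% CO2 at pH 7.4. Tissue is stimulated at 0.05 Hz with 1 ms supramaximal pulses under 0.3 g resting tension, and twitches are recorded isotonically.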

[6] = target: Nociceptin receptor (Mus musculus) (UniProt P35377); assay: Maximum receptor binding in the electrically stimulated mouse vas deferens; format: functional, tissue-based; method in brief: as §3
Sequence of Nociceptin receptor (Mus musculus) (P35377 whole entry): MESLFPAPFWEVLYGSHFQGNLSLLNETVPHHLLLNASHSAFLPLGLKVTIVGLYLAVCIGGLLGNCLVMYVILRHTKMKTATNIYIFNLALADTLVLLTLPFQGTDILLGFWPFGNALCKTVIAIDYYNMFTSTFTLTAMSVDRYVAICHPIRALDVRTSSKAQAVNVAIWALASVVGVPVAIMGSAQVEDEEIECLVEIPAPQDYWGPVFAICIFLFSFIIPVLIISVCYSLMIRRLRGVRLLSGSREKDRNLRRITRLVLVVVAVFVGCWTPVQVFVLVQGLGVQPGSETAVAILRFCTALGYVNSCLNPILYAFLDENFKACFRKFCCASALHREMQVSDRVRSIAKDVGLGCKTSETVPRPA

Nociceptin receptor [7] = target: Nociceptin receptor (Homo sapiens, UniProt P41146); assay: Inhibition of forskolin stimulated cAMP accumulation in CHO cells stably expressing the human OP4 receptor; format: functional, cell-based
Sequence of Nociceptin receptor (Homo sapiens, UniProt P41146) (P41146 whole entry): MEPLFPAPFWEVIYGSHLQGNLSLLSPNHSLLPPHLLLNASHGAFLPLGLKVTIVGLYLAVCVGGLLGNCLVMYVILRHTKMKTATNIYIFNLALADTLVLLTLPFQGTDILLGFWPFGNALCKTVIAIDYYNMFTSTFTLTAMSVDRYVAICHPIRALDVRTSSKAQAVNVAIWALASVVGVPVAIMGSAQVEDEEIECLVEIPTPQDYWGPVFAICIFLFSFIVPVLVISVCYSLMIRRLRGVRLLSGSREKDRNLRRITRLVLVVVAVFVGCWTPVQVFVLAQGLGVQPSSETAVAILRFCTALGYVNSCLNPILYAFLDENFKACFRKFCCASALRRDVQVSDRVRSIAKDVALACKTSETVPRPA

Mus musculus [8] = species on record: Mus musculus; assay: Antagonist activity of compound in the electrically stimulated mouse vas deferens; format: functional; method in brief: as §2
Mus musculus [9] = species on record: Mus musculus; assay: Maximum receptor binding assay determined by using mouse forebrain membrane and [3H]NC-NH2 at 10 uM; format: functional
Mus musculus [10] = species on record: Mus musculus; assay: receptor binding constant using mouse forebrain membranes and [3H]NC-NH2 as radioligand; format: functional, Membrane; method in brief: as §1
Mus musculus [11] = species on record: Mus musculus; assay: Maximum receptor binding using mouse forebrain membranes and [3H]NC-NH2; format: functional; conditions: Membrane; method in brief: as §1

Sequence of Nociceptin receptor (Mus musculus, UniProt P35377) (P35377 whole entry): as the sequence (P35377 whole entry) above

SMILES	Ki (Nociceptin receptor [1]) [nM]	Emax [6] [%]	other results
CC(C)C[C@H](NC(=O)[C@H](CCCCN)NC(=O)[C@H](CCCN=C(N)N)NC(=O)[C@H](C)NC(=O)[C@H](CO)NC(=O)[C@H](CCCCN)NC(=O)[C@H](CCCN=C(N)N)NC(=O)[C@H](C)NC(=O)CNC(=O)[C@@H](NC(=O)[C@H](Cc1ccccc1)NC(=O)CNC(=O)CNC(=O)[C@@H](N)Cc1ccccc1)[C@@H](C)O)C(=O)N[C@@H](C)C(=O)N[C@@H](CC(N)=O)C(=O)N[C@@H](CCC(N)=O)C(=O)O	1.91		
C[C@H](NC(=O)CNC(=O)[C@@H](NC(=O)[C@H](Cc1ccccc1)NC(=O)CNC(=O)CNC(=O)[C@@H](N)Cc1ccccc1)[C@@H](C)O)C(=O)N[C@@H](CCCNC(=N)N)C(=O)N[C@@H](CCCCN)C(=O)N[C@@H](CO)C(=O)N[C@@H](C)C(=O)N[C@@H](CCCNC(=N)N)C(=O)N[C@@H](CCCCN)C(N)=O			Emax (Mus musculus [2]): -82%
C[C@H](NC(=O)CNC(=O)[C@@H](NC(=O)[C@H](Cc1ccc(-c2ccccc2)cc1)NC(=O)CNC(=O)CNC(=O)[C@@H](N)Cc1ccccc1)[C@@H](C)O)C(=O)N[C@@H](CCCN=C(N)N)C(=O)N[C@@H](CCCCN)C(=O)N[C@@H](CO)C(=O)N[C@@H](C)C(=O)N[C@@H](CCCN=C(N)N)C(=O)N[C@@H](CCCCN)C(N)=O			pKb (Mus musculus [3]): inactive; Emax (Mus musculus [4]): inactive; Log EC50 (Mus musculus [5]): inactive
C[C@H](NC(=O)CNC(=O)[C@@H](NC(=O)[C@H](Cc1ccccc1F)NC(=O)CNC(=O)CNC(=O)[C@@H](N)Cc1ccccc1)[C@@H](C)O)C(=O)N[C@@H](CCCN=C(N)N)C(=O)N[C@@H](CCCCN)C(=O)N[C@@H](CO)C(=O)N[C@@H](C)C(=O)N[C@@H](CCCN=C(N)N)C(=O)N[C@@H](CCCCN)C(N)=O	3.63	-94	
C[C@H](NC(=O)CNC(=O)[C@@H](NC(=O)[C@H](Cc1ccc(I)cc1)NC(=O)CNC(=O)CNC(=O)[C@@H](N)Cc1ccccc1)[C@@H](C)O)C(=O)N[C@@H](CCCN=C(N)N)C(=O)N[C@@H](CCCCN)C(=O)N[C@@H](CO)C(=O)N[C@@H](C)C(=O)N[C@@H](CCCN=C(N)N)C(=O)N[C@@H](CCCCN)C(N)=O	17.4	-76	
C[C@H](NC(=O)CNC(=O)[C@@H](NC(=O)[C@H](Cc1ccccc1)N(C)C(=O)CNC(=O)CNC(=O)[C@@H](N)Cc1ccccc1)[C@@H](C)O)C(=O)N[C@@H](CCCN=C(N)N)C(=O)N[C@@H](CCCCN)C(=O)N[C@@H](CO)C(=O)N[C@@H](C)C(=O)N[C@@H](CCCN=C(N)N)C(=O)N[C@@H](CCCCN)C(N)=O			Emax (Mus musculus [2]): -84%
C[C@H](NC(=O)CNC(=O)[C@@H](NC(=O)[C@H](Cc1ccc(O)cc1)NC(=O)CNC(=O)CNC(=O)[C@@H](N)Cc1ccccc1)[C@@H](C)O)C(=O)N[C@@H](CCCN=C(N)N)C(=O)N[C@@H](CCCCN)C(=O)N[C@@H](CO)C(=O)N[C@@H](C)C(=O)N[C@@H](CCCN=C(N)N)C(=O)N[C@@H](CCCCN)C(N)=O	501		EC50 (Nociceptin receptor [7]): 135 nM; pKb (Mus musculus [8]): 5.47
C[C@H](NC(=O)CNC(=O)[C@@H](NC(=O)[C@H](CC1CCCCC1)NC(=O)CNC(=O)CNC(=O)[C@@H](N)Cc1ccccc1)[C@@H](C)O)C(=O)N[C@@H](CCCN=C(N)N)C(=O)N[C@@H](CCCCN)C(=O)N[C@@H](CO)C(=O)N[C@@H](C)C(=O)N[C@@H](CCCN=C(N)N)C(=O)N[C@@H](CCCCN)C(N)=O			Emax (Mus musculus [9]): -34%
C[C@H](NC(=O)CNC(=O)[C@@H](NC(=O)[C@H](Cc1ccc(C(F)(F)F)cc1)NC(=O)CNC(=O)CNC(=O)[C@@H](N)Cc1ccccc1)[C@@H](C)O)C(=O)N[C@@H](CCCN=C(N)N)C(=O)N[C@@H](CCCCN)C(=O)N[C@@H](CO)C(=O)N[C@@H](C)C(=O)N[C@@H](CCCN=C(N)N)C(=O)N[C@@H](CCCCN)C(N)=O	1	-75	
C[C@H](NC(=O)CNC(=O)[C@@H](NC(=O)[C@@H](NC(=O)CNC(=O)CNC(=O)[C@@H](N)Cc1ccccc1)[C@@H](C)c1ccccc1)[C@@H](C)O)C(=O)N[C@@H](CCCN=C(N)N)C(=O)N[C@@H](CCCCN)C(=O)N[C@@H](CO)C(=O)N[C@@H](C)C(=O)N[C@@H](CCCN=C(N)N)C(=O)N[C@@H](CCCCN)C(N)=O			Emax (Mus musculus [2]): -86%
C[C@H](NC(=O)CNC(=O)[C@@H](NC(=O)[C@H](Cc1ccc(Cl)cc1)NC(=O)CNC(=O)CNC(=O)[C@@H](N)Cc1ccccc1)[C@@H](C)O)C(=O)N[C@@H](CCCN=C(N)N)C(=O)N[C@@H](CCCCN)C(=O)N[C@@H](CO)C(=O)N[C@@H](C)C(=O)N[C@@H](CCCN=C(N)N)C(=O)N[C@@H](CCCCN)C(N)=O	0.794	-82	
C[C@H](NC(=O)CNC(=O)[C@@H](NC(=O)[C@H](Cc1ccc(F)cc1)NC(=O)CNC(=O)CNC(=O)[C@@H](N)Cc1ccccc1)[C@@H](C)O)C(=O)N[C@@H](CCCN=C(N)N)C(=O)N[C@@H](CCCCN)C(=O)N[C@@H](CO)C(=O)N[C@@H](C)C(=O)N[C@@H](CCCN=C(N)N)C(=O)N[C@@H](CCCCN)C(N)=O	0.398	-85	
C[C@H](NC(=O)CNC(=O)[C@@H](NC(=O)[C@H](Cc1ccc(Br)cc1)NC(=O)CNC(=O)CNC(=O)[C@@H](N)Cc1ccccc1)[C@@H](C)O)C(=O)N[C@@H](CCCN=C(N)N)C(=O)N[C@@H](CCCCN)C(=O)N[C@@H](CO)C(=O)N[C@@H](C)C(=O)N[C@@H](CCCN=C(N)N)C(=O)N[C@@H](CCCCN)C(N)=O	1.82	-85	
C[C@H](NC(=O)CNC(=O)[C@@H](NC(=O)[C@H](Cc1ccc2ccccc2c1)NC(=O)CNC(=O)CNC(=O)[C@@H](N)Cc1ccccc1)[C@@H](C)O)C(=O)N[C@@H](CCCN=C(N)N)C(=O)N[C@@H](CCCCN)C(=O)N[C@@H](CO)C(=O)N[C@@H](C)C(=O)N[C@@H](CCCN=C(N)N)C(=O)N[C@@H](CCCCN)C(N)=O			Emax (Mus musculus [2]): -75%
C[C@H](NC(=O)CNC(=O)[C@@H](NC(=O)[C@H](Cc1ccc([N+](=O)[O-])cc1)NC(=O)CNC(=O)CNC(=O)[C@@H](N)Cc1ccccc1)[C@@H](C)O)C(=O)N[C@@H](CCCN=C(N)N)C(=O)N[C@@H](CCCCN)C(=O)N[C@@H](CO)C(=O)N[C@@H](C)C(=O)N[C@@H](CCCN=C(N)N)C(=O)N[C@@H](CCCCN)C(N)=O	0.302	-86	
C[C@H](NC(=O)CNC(=O)[C@@H](NC(=O)[C@H](Cc1ccc(C#N)cc1)NC(=O)CNC(=O)CNC(=O)[C@@H](N)Cc1ccccc1)[C@@H](C)O)C(=O)N[C@@H](CCCN=C(N)N)C(=O)N[C@@H](CCCCN)C(=O)N[C@@H](CO)C(=O)N[C@@H](C)C(=O)N[C@@H](CCCN=C(N)N)C(=O)N[C@@H](CCCCN)C(N)=O	0.603	-84	
Cc1ccc(C[C@H](NC(=O)CNC(=O)CNC(=O)[C@@H](N)Cc2ccccc2)C(=O)N[C@H](C(=O)NCC(=O)N[C@@H](C)C(=O)N[C@@H](CCCN=C(N)N)C(=O)N[C@@H](CCCCN)C(=O)N[C@@H](CO)C(=O)N[C@@H](C)C(=O)N[C@@H](CCCN=C(N)N)C(=O)N[C@@H](CCCCN)C(N)=O)[C@@H](C)O)cc1		-73	Log Ki (Mus musculus [10]): -7.84
C[C@H](NC(=O)CNC(=O)[C@@H](NC(=O)[C@H](Cc1ccc(N)cc1)NC(=O)CNC(=O)CNC(=O)[C@@H](N)Cc1ccccc1)[C@@H](C)O)C(=O)N[C@@H](CCCN=C(N)N)C(=O)N[C@@H](CCCCN)C(=O)N[C@@H](CO)C(=O)N[C@@H](C)C(=O)N[C@@H](CCCN=C(N)N)C(=O)N[C@@H](CCCCN)C(N)=O	1780	-23	
COc1ccc(C[C@H](NC(=O)CNC(=O)CNC(=O)[C@@H](N)Cc2ccccc2)C(=O)N[C@H](C(=O)NCC(=O)N[C@@H](C)C(=O)N[C@@H](CCCN=C(N)N)C(=O)N[C@@H](CCCCN)C(=O)N[C@@H](CO)C(=O)N[C@@H](C)C(=O)N[C@@H](CCCN=C(N)N)C(=O)N[C@@H](CCCCN)C(N)=O)[C@@H](C)O)cc1	89.1	-80	EC50 (Nociceptin receptor [7]): 63.1 nM
C[C@H](NC(=O)CNC(=O)[C@@H](NC(=O)[C@H](Cc1cccc2ccccc12)NC(=O)CNC(=O)CNC(=O)[C@@H](N)Cc1ccccc1)[C@@H](C)O)C(=O)N[C@@H](CCCN=C(N)N)C(=O)N[C@@H](CCCCN)C(=O)N[C@@H](CO)C(=O)N[C@@H](C)C(=O)N[C@@H](CCCN=C(N)N)C(=O)N[C@@H](CCCCN)C(N)=O			Emax (Mus musculus [11]): -80%
C[C@H](NC(=O)CNC(=O)[C@@H](NC(=O)CN(Cc1ccccc1)C(=O)CNC(=O)CNC(=O)[C@@H](N)Cc1ccccc1)[C@@H](C)O)C(=O)N[C@@H](CCCN=C(N)N)C(=O)N[C@@H](CCCCN)C(=O)N[C@@H](CO)C(=O)N[C@@H](C)C(=O)N[C@@H](CCCN=C(N)N)C(=O)N[C@@H](CCCCN)C(N)=O			Emax (Mus musculus [9]): -16%
C[C@H](NC(=O)CNC(=O)[C@@H](NC(=O)[C@H](Cc1cccc(F)c1)NC(=O)CNC(=O)CNC(=O)[C@@H](N)Cc1ccccc1)[C@@H](C)O)C(=O)N[C@@H](CCCN=C(N)N)C(=O)N[C@@H](CCCCN)C(=O)N[C@@H](CO)C(=O)N[C@@H](C)C(=O)N[C@@H](CCCN=C(N)N)C(=O)N[C@@H](CCCCN)C(N)=O	0.891	-90	

From ChEMBL document CHEMBL1134643 (J Med Chem, 2001)
